The text below walks through data of ChEMBL document CHEMBL5154720, “In silico screening-based discovery of novel covalent inhibitors of the SARS-CoV-2 3CL protease” (Eur J Med Chem, 2022).

Each structure is given as a SMILES string.

In assay [1] the target is Replicase polyprotein 1ab (Severe acute respiratory syndrome coronavirus 2) (UniProt P0DTD1). As to the kind of experiment: Inhibition of SARS-CoV-2 3CL protease using MCA-AVLQSGFR-Lys(Dnp)-Lys-NH2 fluorogenic peptide as substrate incubated for 30 mins at 50 uM and measured by FRET assay relative to control. An outline of the steps:
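Recombinant SUMO-tag-cleaved 3CLpro (E. coli BL21(DE3), Ni-NTA, Q-Sepharose, size exclusion), 50 nM final, preincubated 30 min with compound in 50 mM Tris pH 7.3, 1 mM EDTA; reaction started with 20 μM final FRET substrate. Fluorescence 320/405 nm read every 30 s for 5 min; initial velocity relative to DMSO control. Mean ± SD of three independent experiments.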

For assay [2], the target named is Replicase polyprotein 1ab (Severe acute respiratory syndrome coronavirus 2, UniProt P0DTD1). The assay can be described thus: Inhibition of SARS-CoV-2 3CL protease using MCA-AVLQSGFR-Lys(Dnp)-Lys-NH2 fluorogenic peptide as substrate incubated for 30 mins and measured by FRET assay.

Turning to `Cn1c(CN2CCC(C(N)=O)CC2)c(C#N)c2ccccc21`, the inhibition (as a rule, the percentage by which the read-out fell short of the control) in assay [1] turned out to be 24.1%.

As to `CN(C(=O)CN1CC(C=O)c2ccccc21)c1ccccc1` (stereo unspecified), in assay [1], the inhibition stood at 32.6%. The compound `Cc1cccc(C)c1NC(=O)CSc1nc2c(cc1C#N)C(=O)CCC2` registered an inhibition in assay [1] of 15.2%.

Take `NC(=O)CN1C(=O)C(O)(CC(=O)/C=C\c2ccc3c(c2)OCO3)c2ccccc21` (stereo unspecified): the IC50 – broadly, the midpoint of a concentration-inhibition curve – in assay [2] is 36.1 µM. For the same compound, in assay [1], the inhibition was 55.2%. The compound `CC1=C(C#N)C(=O)N(CCCO)C(=O)/C1=N\Nc1ccc(Br)cc1C(=O)O` came in with an IC50 in assay [2] of 19.1 µM. Further, in assay [1], the inhibition was determined as 65.5%. Compound `O=C(/C=C/c1cn(CC(O)CN2CCOCC2)c2ccccc12)c1cccs1` (stereo unspecified) displayed an inhibition in assay [1] of 22.3%.

For `O=C(CC1C(=O)NCCN1C(=O)CCl)Nc1cccc(Cl)c1` (stereo unspecified), the IC50 in assay [2] worked out at 8.5 µM. For the same compound, in assay [1], the inhibition was found to be 87.6%.

As for `NS(=O)(=O)c1ccc(NC(=O)C(=O)c2ccc[nH]2)cc1`, the inhibition in assay [1] is 31.4%.
